Here are results for 13 compounds from ChEMBL document CHEMBL1133983, “Antiprotozoal and cytotoxicity evaluation of sulfonamide and urea analogues of quinacrine” (Bioorg Med Chem Lett, 2001).

In test [1] the target is T1, Glutathione reductase, mitochondrial (Homo sapiens, UniProt P00390).
T1 sequence (P00390 whole entry): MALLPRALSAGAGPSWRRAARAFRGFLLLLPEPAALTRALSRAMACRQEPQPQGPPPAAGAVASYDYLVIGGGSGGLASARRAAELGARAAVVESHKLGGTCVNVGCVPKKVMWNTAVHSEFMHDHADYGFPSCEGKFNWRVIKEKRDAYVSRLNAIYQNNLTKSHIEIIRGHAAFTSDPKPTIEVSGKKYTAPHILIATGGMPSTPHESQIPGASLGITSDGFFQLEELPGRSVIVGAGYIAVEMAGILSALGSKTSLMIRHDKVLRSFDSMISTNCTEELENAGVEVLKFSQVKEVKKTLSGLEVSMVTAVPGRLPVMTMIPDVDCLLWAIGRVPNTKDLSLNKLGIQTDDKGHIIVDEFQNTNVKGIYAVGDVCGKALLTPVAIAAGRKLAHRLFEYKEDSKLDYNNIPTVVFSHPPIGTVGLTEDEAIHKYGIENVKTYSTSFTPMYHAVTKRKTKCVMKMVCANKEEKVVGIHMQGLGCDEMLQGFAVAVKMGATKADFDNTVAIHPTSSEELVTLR
Kind of test: Inhibitory concentration against human Glutathione reductase was determined. In short, it runs like this:
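Human glutathione reductase purified from erythrocytes (42.3 mU) was run spectrophotometrically at 25 °C in 40 mM HEPES pH 7.5 with 1 mM EDTA and NADPH. It was preincubated with NADPH for 10 min, inhibitor was added at varying concentrations in DMSO (1% v/v final), and glutathione disulfide was then added.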

A short description of test [2]: Ratio of Inhibitory activity against glutathione reductase and inhibitory activity against trypanothione reductase was determined.
The target of test [3] is Trypanothione reductase (Trypanosoma cruzi, UniProt P28593). Kind of test: Inhibitory concentration against trypanothione reductase was determined. The gist of the method: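 Recombinant T. cruzi trypanothione reductase (128 mU) was followed spectrophotometrically at 25 °C in 40 mM HEPES pH 7.5 with 1 mM EDTA and NADPH. Enzyme and NADPH were preincubated for 10 min at 25 °C, inhibitor was added at varying concentrations in DMSO (1% v/v final), and the reaction was started with Try[SH]2.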

Test [4] relates to Trypanosoma brucei. Kind of test: Anti parasitic activity against Trypanosoma brucei. Particulars: read-out: ED50 (the source's name). It is filed as functional.
The subject of test [5] is KB. Kind of test: Toxicity of the quinacrine derivatives was determined against the KB cell line in comparison to podophyllotoxin. In kind it is functional. Particulars: Homo sapiens, read-out: ED50 (the source's name).
In test [6] the test system is Trypanosoma cruzi. As to the kind of experiment: Anti parasitic activity against Trypanosoma cruzi (cultured in murine macrophages). In kind it is functional. Particulars: read-out: ED50 (the source's name).
Test [7] has as its system Plasmodium falciparum. Kind of test: Antiparasitic activity for Plasmodium falciparum 3D7. In kind it is functional. As to conditions: read-out: ED50 (the source's name). The gist of the method:
(§1)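 Growth of P. falciparum in human red blood cells was measured by [³H]-hypoxanthine incorporation over 48 h. 3D7 is the chloroquine-sensitive strain and K1 the chloroquine-resistant strain.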

In test [8] the test system is Leishmania donovani. As to the kind of experiment: Anti parasitic activity against Leishmania donovani (cultured in murine macrophages). In kind it is functional. Particulars: for EC50: read-out: ED50 (the source's name).
For test [9], the system named is Plasmodium falciparum. Kind of test: Anti parasitic activity for Plasmodium falciparum K1. Particulars: read-out: ED50 (the source's name). It is filed as functional. The gist of the method:
as §1

In test [10] the test system is Trypanosoma cruzi. Kind of test: Anti parasitic activity against Trypanosoma cruzi. It is filed as functional. Particulars: read-out: ED50 (the source's name). The gist of the method:
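In vitro test against intracellular amastigotes of T. cruzi grown in murine macrophages.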

Converted amounts (≈) assume the structure as drawn.

Chain of Trypanothione reductase (P28593 whole entry): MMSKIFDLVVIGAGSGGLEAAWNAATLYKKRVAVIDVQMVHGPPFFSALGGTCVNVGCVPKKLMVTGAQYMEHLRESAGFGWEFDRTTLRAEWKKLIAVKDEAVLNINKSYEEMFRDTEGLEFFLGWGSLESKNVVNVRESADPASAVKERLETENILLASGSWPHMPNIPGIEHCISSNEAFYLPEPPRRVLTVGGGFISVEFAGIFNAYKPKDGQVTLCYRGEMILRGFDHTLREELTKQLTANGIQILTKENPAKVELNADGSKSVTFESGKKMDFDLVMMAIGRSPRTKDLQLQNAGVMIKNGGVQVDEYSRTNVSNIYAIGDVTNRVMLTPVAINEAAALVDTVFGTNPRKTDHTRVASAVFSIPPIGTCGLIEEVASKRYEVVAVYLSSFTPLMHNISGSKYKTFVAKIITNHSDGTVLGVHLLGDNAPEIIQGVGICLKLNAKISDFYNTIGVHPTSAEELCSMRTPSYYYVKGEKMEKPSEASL

With `CCN(CC)CCCC(C)Nc1c2ccc(Cl)cc2nc2ccc(OC)cc12` (stereo unspecified) [QUINACRINE], the IC50 – broadly, the concentration at which inhibition is half-maximal – in [1] is more than 1000 µM; in test [3] it was 133 µM. Besides, the Selectivity in test [2] is more than 7.5.
As for `N=C(N)c1ccc(OCCCCCOc2ccc(C(=N)N)cc2)cc1` [PENTAMIDINE], in test [4], the EC50 is 0.0002 µg/mL (≈ 0.000587 µM).
Take `COc1ccc2nc3cc(Cl)ccc3c(NCCNS(=O)(=O)c3ccc4ccccc4c3)c2c1`: the IC50 in test [1] is 9.9 µM; in test [3], 5.9 µM. Further, the EC50 in test [5] is 2.7 µg/mL (≈ 5.49 µM); in test [6], more than 30 µg/mL; in test [4], 0.47 µg/mL (≈ 0.955 µM); in test [7], 0.025 µg/mL (≈ 0.0508 µM); in [8], 5.8 µg/mL (≈ 11.8 µM). Moreover, in [2], the Selectivity is 1.7.
`COc1ccc2nc3cc(Cl)ccc3c(NCCCCNS(=O)(=O)c3ccc4ccccc4c3)c2c1`: the IC50 in [1] worked out at 13.9 µM; in [3], 5 µM. In addition, the EC50 was 0.4 µg/mL (≈ 0.769 µM) in test [5]; more than 30 µg/mL in test [6]; 0.12 µg/mL (≈ 0.231 µM) in test [4]; 0.033 µg/mL (≈ 0.0635 µM) in test [7]; 3.3 µg/mL (≈ 6.35 µM) in test [8]. Moreover, the Selectivity in test [2] amounted to 2.8.
For the compound `COc1cc([C@@H]2c3cc4c(cc3[C@H](O)[C@H]3COC(=O)[C@H]23)OCO4)cc(OC)c1OC` [PODOFILOX], in test [5], the EC50 turned out to be 0.008 µg/mL (≈ 0.0193 µM).
With `COc1ccc2nc3cc(Cl)ccc3c(NCCCCCCNC(=O)NCc3ccccc3)c2c1`, the IC50 in test [1] was found to be 17.1 µM; in test [3] it was 11.4 µM. Moreover, the EC50 in test [5] turned out to be 4.3 µg/mL (≈ 8.76 µM); in test [6], 6.8 µg/mL (≈ 13.8 µM); in test [4], 0.46 µg/mL (≈ 0.937 µM); in test [7], 0.14 µg/mL (≈ 0.285 µM); in test [8], 5.8 µg/mL (≈ 11.8 µM). Also, the Selectivity in test [2] is 1.5.
`COc1ccc2nc3cc(Cl)ccc3c(NCCCCNC(=O)NCc3ccccc3)c2c1`: the IC50 in test [1] came to 55.8 µM; in test [3] it was 15.5 µM. Besides, the EC50 in [5] is 0.8 µg/mL (≈ 1.73 µM); in test [6], less than 1 µg/mL; in [4] it was 0.043 µg/mL (≈ 0.0929 µM); in [7], 0.0013 µg/mL (≈ 0.00281 µM); in test [8], 1.9 µg/mL (≈ 4.1 µM). Besides, in test [2], the Selectivity turned out to be 3.6.
Compound Pentostam returned an ED50 in test [8] of 8.9 µg/mL.
For the compound `COc1ccc2nc3cc(Cl)ccc3c(NCCCNS(=O)(=O)c3ccc4ccccc4c3)c2c1`, the IC50 in test [1] is 27.2 µM; in test [3], 3.3 µM. The EC50 in test [5] worked out at 0.4 µg/mL (≈ 0.79 µM); in [6], 23.9 µg/mL (≈ 47.2 µM); in [4], 0.078 µg/mL (≈ 0.154 µM); in test [7], 0.01 µg/mL (≈ 0.0198 µM); in [8], 1.9 µg/mL (≈ 3.75 µM). Besides, the Selectivity in test [2] was determined as 8.2.
On to `COc1ccc2nc3cc(Cl)ccc3c(NCCCNC(=O)NCc3ccccc3)c2c1`, for which the IC50 in test [1] came to 44.7 µM; in [3], 13.1 µM. Besides, the EC50 was 0.7 µg/mL (≈ 1.56 µM) in test [5]; 22 µg/mL (≈ 49 µM) in [6]; 0.083 µg/mL (≈ 0.185 µM) in [4]; 0.015 µg/mL (≈ 0.0334 µM) in [9]; 0.0005 µg/mL (≈ 0.00111 µM) in test [7]; 1.9 µg/mL (≈ 4.23 µM) in [8]. In addition, the Selectivity in test [2] came out at 3.4.
As to `COc1ccc2nc3cc(Cl)ccc3c(NCCNC(=O)NCc3ccccc3)c2c1`, the IC50 in [1] was determined as 27.2 µM; in test [3], 19.3 µM. Moreover, the EC50 in test [5] is 4.1 µg/mL (≈ 9.43 µM); in [6] it was more than 30 µg/mL; in [4] it was 0.42 µg/mL (≈ 0.966 µM); in [7], 0.069 µg/mL (≈ 0.159 µM); in test [8], 10.7 µg/mL (≈ 24.6 µM). In addition, the Selectivity in [2] turned out to be 1.4.
As to `c1ccc2[nH]cnc2c1` [BENZIMIDAZOLE], the EC50 in test [10] came to 12.4 µg/mL (≈ 105 µM).
On to `CCN(CC)CCCC(C)Nc1ccnc2cc(Cl)ccc12` (stereo unspecified) [CHLOROQUINE], for which the EC50 in test [9] was found to be 0.15 µg/mL (≈ 0.469 µM); in test [7] it was 0.002 µg/mL (≈ 0.00625 µM).
